KCNQ1 pot – potentiators or activators of human KCNQ1 potassium channel. AID 2648. 310,000 compounds, 0.35% hits. CHO-K1 KCNQ1, thallium flux FluxOR fluorescence; active compounds read high. P51787. B-score at 10 µM;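 active means fluorescence ratio B-score, a plate-corrected score, at least three library SD, with initial intensity B-score within 5 SD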
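Assay system: CHO-K1 cells stably expressing KCNQ1. Medium: assay buffer for compound exposure, DMSO matched across wells. Timing: 37 °C overnight plating, 90-min dark dye load, 20-min compound pretreatment. Signal: kinetic FluxOR fluorescence, 10 s baseline plus 110 s post-stimulus.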
Kir21 inh – blocks the mouse Kir2.1 inward-rectifier potassium channel | P35561 | HEK293-Kir2.1, FluxOR thallium flux fluorescence; active compounds read low | B-score at 10 µM | 310,000 compounds, 0.85% hits | AID 1672;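 active means fluorescence ratio B-score at or below minus 3 SD of library scores, with starting-brightness B-score within 2 SD, cut at about -4.2 in these data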;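 further: channel flux triggered by added potassium and thallium sulfate stimulus; B-score of peak minus minimum fluorescence over baseline after thallium stimulus; more negative B-score means stronger Kir2.1 block with less thallium influx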
hERG protect – hERG (human) protection from proarrhythmic block | Q12809 | CHO-hERG, FluxOR thallium flux, dofetilide IC70 present | activation (rescue from dofetilide block), less the hit threshold, % at 10 µM | 310,000 compounds, 0.51% hits | AID 1511;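 active means activation above the mean of controls blocked by dofetilide plus 5 SD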;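 further: thallium influx through hERG after potassium depolarization seen as dye fluorescence rise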
KCNQ1 inh – inhibitors of human KCNQ1 potassium channel. B-score at 10 µM. P51787. AID 2642. CHO-K1 KCNQ1, FluxOR thallium flux fluorescence; active compounds read high. 310,000 compounds, 1.3% hits;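 active means compounds whose thallium flux B-score, printed positive for inhibition, exceeds three library SD while starting fluorescence stays within three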;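 further: channel opened by potassium depolarization with thallium stimulus after 20 min compound exposure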
KCNK3 block – human KCNK3 channel inhibition, primary screen; O14649; CHO-KCNK3 thallium flux, FluxOR fluorescence; active compounds read low; B-score at 10 µM; 340,000 compounds, 0.84% hits; AID 602410;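 active means B-score under library mean minus 4 SD, starting fluorescence ratio at most library mean plus 5 SD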;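 further: more negative B-score means stronger inhibition of thallium flux through KCNK3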
KCNK9 block – inhibitors of human KCNK9 two-pore domain potassium channel. HEK293 KCNK9, FluxOR thallium flux fluorescence; active compounds read low. AID 488922. Q9NPC2. B-score at 10 µM. 310,000 compounds, 1.2% hits;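 active means ratio B-score over 3 SD below the library mean, with starting fluorescence within 5 SD of its mean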;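 further: negative B-score means less thallium flux so channel inhibition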
KCNQ1 block val – reconfirmed blocker of the human KCNQ1 potassium channel; shares compounds with KCNQ1 inh; KCNQ1 cell line, FluxOR thallium flux fluorescence; inhibition, % at 10 µM; 1,600 compounds, 93% hits; AID 588353;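 active means primary screen active, with duplicate mean exceeding buffer control mean plus 3 SD of buffer wells, cut at about 28% in these data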;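 further: 0% = buffer control ratio and 100% = XE991 inhibitor control ratio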
CHO Tl flux – counter-screen for KCNQ1 inhibitors: effect in parental CHO cells; shares compounds with KCNQ1 inh; parental CHO-K1, FluxOR thallium flux fluorescence ratio; active compounds read low; zero means no signal rise above baseline; fluorescence ratio (Tl flux) at 10 µM; 1,600 compounds, 21% hits; AID 588366;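 active means mean of duplicate thallium-flux fluorescence ratios in parental host cells more than 5 SD below the buffer control mean, cut at about 0.38 in these data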;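 further: ratio is peak minus minimum fluorescence divided by baseline fluorescence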
KCNQ1 ephys val – confirmation of human KCNQ1 potassium channel inhibitors by electrophysiology. KCNQ1-CHO cells, automated patch clamp current. 490 compounds, 20% hits. shares compounds with KCNQ1 inh. calls only at 10 µM;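 active means KCNQ1 current drop exceeding 3 SD of negative control wells, seen in both duplicate runs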;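 further: steady state current during a 2 s step from -80 to +40 mV; negative values mean current inhibition and positive values mean potentiation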
KCNQ2 spec – selectivity of KCNQ1 inhibitors: inhibition of rat KCNQ2 channel | KCNQ2 cells, FluxOR thallium flux fluorescence | 1,600 compounds, 71% hits | inhibition, % at 10 µM | shares compounds with KCNQ1 inh | AID 651746;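 active means mean percent inhibition of the KCNQ2 thallium signal more than 5 SD above the buffer-only control wells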;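 further: KCNQ2 expressed in CHO cells; 0% = buffer control wells and 100% = XE-991 inhibitor control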
Target sequence (O88943 whole entry, looked up): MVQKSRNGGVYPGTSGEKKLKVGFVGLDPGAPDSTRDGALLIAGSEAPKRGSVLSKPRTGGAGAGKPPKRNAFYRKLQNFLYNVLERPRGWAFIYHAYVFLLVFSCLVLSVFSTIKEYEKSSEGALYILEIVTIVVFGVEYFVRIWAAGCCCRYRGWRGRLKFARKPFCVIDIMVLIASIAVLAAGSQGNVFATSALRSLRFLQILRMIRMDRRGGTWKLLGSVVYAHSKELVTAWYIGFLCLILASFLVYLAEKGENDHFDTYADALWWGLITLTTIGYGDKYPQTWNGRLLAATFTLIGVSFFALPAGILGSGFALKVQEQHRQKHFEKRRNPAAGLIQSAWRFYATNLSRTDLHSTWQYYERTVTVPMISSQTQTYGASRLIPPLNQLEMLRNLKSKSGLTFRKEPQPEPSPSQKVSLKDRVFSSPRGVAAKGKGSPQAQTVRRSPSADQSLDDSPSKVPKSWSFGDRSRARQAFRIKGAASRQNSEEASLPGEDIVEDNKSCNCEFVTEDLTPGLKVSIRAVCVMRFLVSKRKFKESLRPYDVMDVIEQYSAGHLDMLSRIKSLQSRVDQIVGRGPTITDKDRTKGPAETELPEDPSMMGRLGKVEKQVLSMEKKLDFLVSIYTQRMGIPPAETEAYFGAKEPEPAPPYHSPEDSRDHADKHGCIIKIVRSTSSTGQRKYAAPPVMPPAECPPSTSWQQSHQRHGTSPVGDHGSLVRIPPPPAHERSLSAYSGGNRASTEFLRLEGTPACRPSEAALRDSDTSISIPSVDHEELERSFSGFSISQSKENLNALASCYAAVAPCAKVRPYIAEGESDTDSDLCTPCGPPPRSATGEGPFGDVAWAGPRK
KCNQ1 KCNE1 spec – selectivity of KCNQ1 inhibitors: inhibition of human KCNQ1/KCNE1 channel; KCNQ1/KCNE1 cells, FluxOR thallium flux fluorescence; shares compounds with KCNQ1 inh; inhibition, % at 10 µM; 1,600 compounds, 77% hits;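 active means mean percent inhibition of duplicate wells above the buffer-only control mean plus 3 SD of those controls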;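 further: 0% = buffer only wells and 100% = XE-991 inhibitor control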
KCNK9 inh conf – human KCNK9 inhibitor confirmation. shares compounds with KCNK9 block. HEK293 KCNK9 cells, FluxOR thallium flux fluorescence. inhibition, % at 10 µM. 4,900 compounds, 43% hits;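 active means thallium signal inhibited by more than 5 SD of the compound-free buffer control wells, on both duplicate plates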;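 further: 0% = assay buffer control wells without compound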
Kir2-1 spec – mouse Kir2.1 off-target activity of KCNK9 modulators | Kir2.1 cells, FluxOR thallium flux fluorescence | shares compounds with KCNK9 block | 4,900 compounds, 4% hits | inhibition, % at 10 µM;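 active means thallium signal drop more than 5 SD beyond the mean of the no-compound control wells, seen in both duplicate plates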;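 further: signal is fluorescence rise after thallium addition divided by baseline fluorescence; plate controls were assay buffer only for no effect and full block by chlorpromazine control for full effect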
HEK293 Tl ctr – second counter-screen for KCNK9 modulators: effect in non-induced cells; shares compounds with KCNK9 block; non-induced KCNK9-HEK293, FluxOR thallium flux; inhibition, % at 10 µM; 4,900 compounds, 40% hits;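 active means thallium signal drop beyond 5 SD of the untreated control mean, on both duplicate plates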;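 further: plate controls were buffer only IC0 wells for no effect and SID17386958 at its maximal inhibitory level for full effect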
KCNK3 inh conf – human KCNK3 channel inhibition, confirmation assay; shares compounds with KCNK3 block; CHO-KCNK3 thallium flux, FluxOR fluorescence; 0% buffer, 100% carvedilol maximal block; ratio percent of control, % at 10 µM; 2,400 compounds, 99% hits; AID 651638;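 active means ratio percent of control, averaged over triplicates, above buffer control mean plus 5 SD, cut at about 64% in these data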;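 further: ratio is the fluorescence rise from min to max over baseline after thallium stimulus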
KCNK3 noninduced – KCNK3 inhibitor counter-screen hit in non-induced cells | AID 651747 | 2,400 compounds, 40% hits | shares compounds with KCNK3 block | non-induced KCNK3 parental cells, FluxOR thallium flux; active compounds read low | thallium flux ratio (lower = more inhibition) at 10 µM;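 active means thallium flux ratio, averaged over three wells, more than 5 SD below the buffer control mean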;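 further: host cells are CHO cells without KCNK3 induction; ratio is peak minus trough fluorescence over baseline then normalized to buffer controls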
Numbers without * were called inactive; i = inactive; · = not tested or not shown; + = active, no number. Compounds with a hit are over-represented: about 3.7% of the library has one in this group of screens.

SMILES | KCNQ1 pot | Kir21 inh | hERG protect | KCNQ1 inh | KCNK3 block | KCNK9 block | KCNQ1 block val | CHO Tl flux | KCNQ1 ephys val | KCNQ2 spec | KCNQ1 KCNE1 spec | KCNK3 inh conf | KCNK3 noninduced | others
CC1=C(C(=O)OCc2ccccc2)C(c2cccs2)N2C(=O)CCSC2=N1 (stereo not given) | i | -0.65 | -20 | i | i | i | · | · | · | · | · | · | ·
COc1ccccc1CNC(=O)CCC1N=C2c3ccccc3N=C(SCC(=O)NCC3CCCO3)N2C1=O (stereo not given) | i | 0.69 | -8 | i | i | i | · | · | · | · | · | · | ·
CCOC(=O)C1CCCN(Cc2cc(Br)c(OC)cc2OC)C1 (stereo not given) | i | -0.74 | -12 | i | i | i | · | · | · | · | · | · | · | KCNK9 inh conf=i;Kir2-1 spec=i;HEK293 Tl ctr=i
COc1ccc(Cl)cc1C(=O)Nc1ccccc1N1CCCCC1 | i | -0.43 | -12 | 7* | -8.9* | -8.9* | 103* | 0.41 | i | 99%* | 146%* | 107* | i | KCNK9 inh conf=50%*;Kir2-1 spec=i;HEK293 Tl ctr=46%*
CC(C)Cc1cc(C(=O)N2CCCC(C(=O)c3cc(F)ccc3F)C2)no1 (stereo not given) | i | 0.3 | -5 | i | i | i | · | · | · | · | · | · | · | KCNK9 inh conf=i;Kir2-1 spec=i;HEK293 Tl ctr=i
COc1ccc(-c2csc3ncnc(N4CCN(c5ccccc5)CC4)c23)cc1 | i | 0.13 | -13 | 15* | i | -6.7* | 134* | 0.37* | · | 132%* | + | 106* | 0.13*
CCOC(=O)C1(Cc2ccc(Cl)cc2)CCN(C(=O)c2ccoc2)CC1 | i | -6.1 | -27 | i | i | i | · | · | · | · | · | · | ·
Cc1cc(C)n(-c2cc(C(C)(C)C)nc3c(-c4ccccc4)cnn23)n1 | i | -0.65 | -8 | 8* | -13* | i | 85* | 0.5 | · | i | 114%* | 108* | i
COc1ccc(C(=O)NC(CC(=O)O)c2cc([N+](=O)[O-])ccc2Cl)cc1 (stereo not given) | i | 1.9 | -4 | i | i | i | · | · | · | · | · | · | ·
NC(N)=NCCCS(=O)(=O)Nc1ccc(Nc2c3ccccc3nc3cc([N+](=O)[O-])ccc23)cc1 | · | · | · | · | i | · | · | · | · | · | · | · | ·
CC(NC(=O)CCCCCN1C(=O)c2ccccc2C1=O)c1ccc2c(c1)CCCC2 (stereo not given) | i | -0.88 | -4 | i | i | i | · | · | · | · | · | · | · | KCNK9 inh conf=i;Kir2-1 spec=i;HEK293 Tl ctr=i
COc1ccc(S(=O)(=O)Nc2cccc3c2O[C@H](CN(C)C(=O)Nc2ccc4c(c2)OCO4)[C@@H](C)CN([C@H](C)CO)C3=O)cc1 | · | · | · | · | i | · | · | · | · | · | · | · | ·
Cc1nc2ccccc2c2c1CC(C(C)(Cl)Br)O2 (stereo not given) | i | -0.94 | -26 | 6* | -9.6* | i | 106* | 0.48 | + | 80%* | i | 127* | i
CC1=Nc2ccccc2/C1=C/c1sc(=S)n(-c2cccc(C(=O)O)c2)c1O | i | -6.3 | 4 | 15* | -11* | i | 106* | 0.34* | · | i | i | 145* | 0.11*
CCOC(=O)c1ccc(Nc2nc(N)c3cc(OC)c(OC)cc3n2)cc1 | i | -0.31 | -4 | i | i | i | · | · | · | · | · | · | ·
COc1ccccc1NS(=O)(=O)c1cccc(C(=O)N/N=C/c2ccc([N+](=O)[O-])o2)c1 | · | · | · | · | i | · | · | · | · | · | · | · | ·
COc1cc2c(cc1OC)C(c1ccc(-c3ccccc3Cl)o1)=NCC2 | i | 0.01 | -31 | 12* | -12* | i | 136* | 0.37* | · | 145%* | 196%* | 101* | 0.12*
Clc1ccc(/C=C/c2nc3ccccc3[nH]2)c(Cl)c1 | i | 0.03 | -17 | 14* | -11* | i | 112* | 0.32* | · | 107%* | 76%* | 115* | 0.1*
CCOc1ccc(N(C)S(=O)(=O)c2cc(-c3cc(C)no3)ccc2CC)cc1 | i | 1.2 | -5 | 13* | -13* | -7.8* | 98* | 0.36* | · | 118%* | 138%* | 123* | 0.14*
O=C(Nc1ccncc1)c1ccc(Cl)c(S(=O)(=O)N2CCc3ccccc32)c1 | i | -0.83 | -28 | 10* | -10* | i | 134* | 0.29* | · | 94%* | 134%* | 136* | 0.16*
CC(C)(C)n1nnnc1C(c1ccc(Cl)cc1)N1CCCc2ccccc21 (stereo not given) | i | 0.47 | -11 | 6* | i | -11* | 82* | 0.43 | · | 88%* | 85%* | 131* | 0.13* | KCNK9 inh conf=56%*;Kir2-1 spec=i;HEK293 Tl ctr=42%*
COc1ccc(-n2cc(-c3ccccc3)c3c(N4CC(C)OC(C)C4)ncnc32)cc1 (stereo not given) | i | -1.3 | -35 | 12* | -11* | i | 121* | 0.41 | i | 142%* | 170%* | 114* | 0.13*
Cc1ccccc1C(=O)N1CCC(C(=O)Nc2ccc(F)cc2)CC1 | i | -1.1 | -16 | i | i | i | · | · | · | · | · | · | ·
O=C(N/N=C/c1ccc(OC2CSC2)cc1)c1ccccc1 | i | -0.16 | -6 | i | i | i | · | · | · | · | · | · | ·
Cc1cccc2sc(NC(=O)C3c4ccccc4Oc4ccccc43)nc12 | i | -0.49 | -13 | 13* | -10* | -10* | 112* | 0.45 | i | 76%* | 144%* | 130* | 0.15* | KCNK9 inh conf=44%*;Kir2-1 spec=i;HEK293 Tl ctr=40%*
CCC1(C)CC(CCNS(=O)(=O)c2ccc(C)cc2)(c2ccc(C)cc2)CCO1 (stereo not given) | i | -1.4 | -9 | i | i | i | · | · | · | · | · | · | ·

Screening results as filed in PubChem BioAssay.
